KCNQ1 act – potentiates or activates the human KCNQ1 potassium channel; P51787; CHO-K1 KCNQ1, thallium flux FluxOR fluorescence; active compounds read high; B-score at 10 µM; 0.35% of 310,000 active; AID 2648;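 active = fluorescence ratio B-score, a plate-corrected score, at least three library SD, with initial intensity B-score within 5 SD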
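Test system: CHO-K1 cells stably expressing KCNQ1 / Medium: assay buffer / Also added: depolarizing K+/Tl+ stimulus, K2SO4 and Tl2SO4 each 12.5 mM in 5x stock / Incubation: 90 min dye loading and 20 min compound exposure, both at room temperature / Signal: thallium influx via FluxOR fluorescence, kinetic imaging / Evaluation: B score of baseline-normalized fluorescence ratio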
KCNQ1 inh – inhibitors of human KCNQ1 potassium channel | B-score at 10 µM | CHO-K1 KCNQ1, FluxOR thallium flux fluorescence; active compounds read high | 1.3% of 310,000 active | P51787;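 active = compounds whose thallium flux B-score, printed positive for inhibition, exceeds three library SD while starting fluorescence stays within three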;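 note: channel opened by potassium depolarization with thallium stimulus after 20 min compound exposure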
Kir21 block – inhibitors of mouse Kir2.1 inward-rectifier potassium channel | P35561 | HEK293-Kir2.1, FluxOR thallium flux fluorescence; active compounds read low | B-score at 10 µM | 0.85% of 310,000 active | AID 1672;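 active = fluorescence ratio B-score at or below minus 3 SD of library scores, with starting-brightness B-score within 2 SD, cut at about -4.2 in these data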;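 note: channel flux triggered by added potassium and thallium sulfate stimulus; B-score of peak minus minimum fluorescence over baseline after thallium stimulus; more negative B-score means stronger Kir2.1 block with less thallium influx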
KCNK9 inh – inhibitors of human KCNK9 two-pore domain potassium channel; Q9NPC2; HEK293 KCNK9, FluxOR thallium flux fluorescence; active compounds read low; B-score at 10 µM; 1.2% of 310,000 active; AID 488922;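 active = ratio B-score over 3 SD below the library mean, with starting fluorescence within 5 SD of its mean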;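 note: negative B-score means less thallium flux so channel inhibition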
KCNK3 inh – human KCNK3 channel inhibition, primary screen | CHO-KCNK3 thallium flux, FluxOR fluorescence; active compounds read low | 0.84% of 340,000 active | B-score at 10 µM | O14649 | AID 602410;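 active = B-score under library mean minus 4 SD, starting fluorescence ratio at most library mean plus 5 SD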;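 note: more negative B-score means stronger inhibition of thallium flux through KCNK3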
Target sequence (O14649 whole entry, looked up): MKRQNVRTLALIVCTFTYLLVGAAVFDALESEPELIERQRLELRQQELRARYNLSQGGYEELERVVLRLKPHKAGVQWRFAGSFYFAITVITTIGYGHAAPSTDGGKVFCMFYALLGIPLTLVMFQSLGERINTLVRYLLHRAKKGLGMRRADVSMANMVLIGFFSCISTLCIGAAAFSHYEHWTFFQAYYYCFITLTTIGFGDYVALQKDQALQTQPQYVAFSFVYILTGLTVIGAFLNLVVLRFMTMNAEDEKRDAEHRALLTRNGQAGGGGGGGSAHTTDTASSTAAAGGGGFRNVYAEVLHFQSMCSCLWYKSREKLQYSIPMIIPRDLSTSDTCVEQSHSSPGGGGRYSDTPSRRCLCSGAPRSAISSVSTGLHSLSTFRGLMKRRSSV
hERG protect – shields human hERG channel from block by proarrhythmic agents. Q12809. CHO-hERG, FluxOR thallium flux, dofetilide IC70 present. activation (rescue from dofetilide block), less the hit threshold, % at 10 µM. 0.51% of 310,000 active;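 active = activation above the mean of controls blocked by dofetilide plus 5 SD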;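 note: thallium influx through hERG after potassium depolarization seen as dye fluorescence rise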
* hit, by the source's call; i = inactive; . = not tested or not shown. Sampled rows, rich in hits. Any-hit rate of the full collection: about 3.8%.

SMILES	KCNQ1 act	KCNQ1 inh	Kir21 block	KCNK9 inh	KCNK3 inh	hERG protect
CN(Cc1nc(-c2cccnc2)no1)S(=O)(=O)c1ccc2ccccc2c1	i	i	-4.8*	i	i	-11
CCCC(C(=O)Nc1cccc(S(=O)(=O)N2CCCC2)c1)c1ccccc1 (stereo not drawn)	i	i	-0.45	-7.4*	i	-11
Cc1cccc(NC(=O)CSc2ccc3nnc(-c4cccnc4)n3n2)c1	i	i	-1.6	i	i	-11
Cc1ccc(CSc2nnc(CCCCCNC(=O)OC(C)(C)C)o2)cc1	i	i	-3.1	i	i	-8
Cc1ccccc1-n1nc(C(=O)c2cccs2)cc(-c2nc3ccccc3[nH]2)c1=N	i	6*	-0.41	i	i	-17
COC(C(=O)Nc1ccnn1C1CCN(Cc2nccs2)CC1)c1ccccc1 (stereo not drawn)	i	i	-0.24	i	i	-13
CCCc1nnc(NC(=O)CN2CCOCC2)s1	i	i	-0.55	i	i	12*
O=C1N(c2ccccc2)C(c2ccc(Cl)cc2)N2CCCN12 (stereo not drawn)	i	i	-0.01	i	i	-9
COc1ccc(NC(=O)c2sc(SC)nc2N)cc1	i	i	0.47	i	i	5.1*
COc1ccccc1NC(=O)C(C)NC(c1ccccc1)c1ccccc1 (stereo not drawn)	i	i	-0.06	i	i	-7
Cc1cc(NC(=O)COC(=O)Cn2c(C)csc2=O)ccc1Br	i	6*	1.7	i	i	-9
O=C(Oc1ccc(/C=N/O)cc1)c1ccccc1	i	i	-5.6*	i	i	-10
O=[N+]([O-])c1cc(Cl)cc(/C=N/Nc2nc3ccccc3s2)c1O	i	6*	-0.17	i	i	-8
CCOC(=O)c1c(CSc2ccsc2)n(C)c2cc(Br)c(O)c(CN(C)C)c12	i	i	-7.1*	i	i	-17
COc1ccc(Nc2nc(N)nc(CN3CCC(Cc4ccccc4)CC3)n2)cc1	i	i	-4.4*	i	i	-27
CCN(c1ccccc1)S(=O)(=O)c1ccc(NC(=S)NC(=O)c2ccc(Br)o2)cc1	12*	i	-0.54	i	i	11*
Cc1ccc(C)c2[nH]c(=O)c(CN(Cc3ccc4c(c3)OCO4)Cc3nnnn3Cc3ccco3)cc12	i	i	1.9	-7.1*	-9.4*	-11
COCCn1c(SCC(=O)NC2CCCC2)nnc1C(C)C	i	i	0.15	i	i	-4
Cc1ccc(NC2CCCN(C(=O)c3cccc4nccnc34)C2)cc1C (stereo not drawn)	i	i	0.17	i	i	-12
CC/C(=N\NC(=O)c1cc(C2CC2)[nH]n1)c1ccccc1	i	i	-0.52	i	i	-8
COc1ccc(-c2nn(-c3ccccc3)cc2/C=C/C(=O)N(C)CC(=O)Nc2cccc(F)c2)cc1OC	.	.	.	.	-10*	.
CC(O)CNc1nc2sc3c(c2c(=O)n1Cc1ccco1)CCCCC3 (stereo not drawn)	i	i	0.01	i	i	-9
O=C(NCC(c1cccs1)N1CCOCC1)C1CCN(S(=O)(=O)c2c(Cl)cccc2Cl)CC1 (stereo not drawn)	i	i	0.69	i	i	-16
COc1ccc(OCC(=O)Nc2cccc(-c3nc4ccccc4[nH]3)c2)cc1	i	i	-0.94	i	i	-8
CSc1ccc2c(c1)C(N1CCN(C)CC1)Cc1ccc(F)cc1S2 (stereo not drawn)	i	i	-3.1	i	i	-34
SMILES	KCNQ1 act	KCNQ1 inh	Kir21 block	KCNK9 inh	KCNK3 inh	hERG protect
Cc1ccc(OCCCCCCN2CCNCC2)c(Br)c1	i	i	-5.6*	i	i	-5
N=c1c2c(-c3ccccc3)c(-c3ccccc3)n(Cc3ccco3)c2ncn1CCN1CCOCC1	i	i	-5.3*	i	i	-14
Cc1cc(C)c(NS(=O)(=O)c2cccc3cccnc23)c(C)c1	i	i	-4.4*	i	i	-10
CSC(SC)=C(C#N)C(=O)c1ccccc1	i	11*	-4.4*	i	i	-29
CCCn1c(COc2ccccc2OC)nc2ccccc21	i	i	-4.3*	i	i	-12
CCC(C)NS(=O)(=O)c1cc2c3c(c1)CCC(=O)N3CCC2 (stereo not drawn)	i	i	-0.63	i	i	-5
COc1ccccc1CNC(=O)CN1C(=O)NC(Cc2ccccc2)(c2ccccc2)C1=O (stereo not drawn)	.	.	.	.	i	.
O=c1c2ccccc2sc2ccc(NCCCN3CCOCC3)cc12	i	i	-5.8	i	i	-21
CCCCC(C(=O)OCC)C(N)Cc1ccc(F)cc1 (stereo not drawn)	i	i	-4.7*	i	i	-5
Cc1ccc(Cl)cc1N1CCN(C(=O)C2(S(=O)(=O)c3ccc(Cl)cc3)CC2)CC1	i	6*	1.3	i	i	-11
Cc1nn(C)cc1/C=C/C(=O)c1ccc(O)cc1	i	i	0.35	i	i	6.2*
COc1ccccc1[C@@]1(C)ON(c2ccccc2C(F)(F)F)C1=O	.	.	.	.	i	.
COc1ccc(C(=O)C(OC(=O)c2ccc(C)c(NC(C)=O)c2)c2ccccc2)cc1 (stereo not drawn)	i	i	2.8	i	i	-16
CCCCN(Cc1cccs1)S(=O)(=O)c1csc(C(N)=O)c1	i	i	-7.8*	i	i	-9
Cc1ccc(NC(=S)NC(=O)c2ccc(Br)o2)c(C)c1	i	i	-1.6	i	i	0
CC1CC(C)CN(C(=O)COC(=O)c2c[nH]c3ccccc23)C1 (stereo not drawn)	.	.	.	.	i	.
COc1ccc(OC)c(/C=C2\SC(N3CCCC(C)C3)=NC2=O)c1 (stereo not drawn)	i	7*	-0.1	i	i	-13
Cc1ccc(S(=O)(=O)N(Cc2n[nH]c(=S)n2-c2ccccc2)c2cccc(Cl)c2)cc1	i	6*	0.01	i	i	-19
CCCCN1C(=O)/C(=C/C=C2\SCCN2C)SC1=S	i	i	-1.2	i	i	-16
COc1cccc(-n2nc(C#N)c(Cl)cc2=O)c1	i	i	-4.6*	i	i	-14
CC(/C=C1\SC(=S)N(NC(=O)c2ccccc2C)C1=O)=C\c1ccccc1	i	i	0.54	i	i	-9
O=C(O)c1ccc(-c2cccc([N+](=O)[O-])c2)o1	i	i	-0.67	i	i	-11
O=C1C(Cl)=C(NS(=O)(=O)c2ccc([N+](=O)[O-])cc2)C(=O)c2ccccc21	i	6*	-0.64	i	i	-23
O=C(O)/C=C/C(=O)NCCCc1ccccc1	i	i	-0.67	i	i	-8
CS(=O)(=O)N(CC(=O)N1CCN(Cc2ccccc2)CC1)c1cccc(F)c1	i	i	0.56	i	i	-3
CCCc1nnc(NC(=O)CCC(=O)NCCc2ccc(OC)c(OC)c2)s1	i	i	1.6	i	i	-5
